# Sampled rows, rich in hits. Any-hit rate of the full collection: about 2.3%.
# PAFAH1B2 FP inh – blocks human PAF acetylhydrolase 1b catalytic subunit 2; P68402; recombinant PAFAH1B2, FP-rhodamine activity probe, fluorescence polarization; inhibition, % at 3.39 µM; actives 1.2% (n = 340,000); AID 492953;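 active = inhibition above the mean of all tested compounds plus 3 SD, cut at about 24% in these data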;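 note: 0% = enzyme with DMSO and 100% = wells lacking PAFAH1B2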
# TDP2 inh – TDP2 (human) inhibition, absorbance primary screen | actives 0.34% (n = 370,000) | inhibition, % at 12.8 µM | O95551 | recombinant TDP2, T5PNP hydrolysis, p-nitrophenol absorbance 415 nm;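 active = inhibition above the mean of all tested compounds plus 3 SD, set per campaign, cut at about 25% in these data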;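 note: 0% = DMSO with enzyme and 100% = buffer with substrate but no TDP2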
#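 Material: recombinant human TDP2; quantity: TDP2 enzyme at 120 nM final; medium: Tris-HCl pH 7.5 with MgCl2; compound: single concentration, 12.8 µM nominal, with 1% DMSO; incubation: 2 h enzyme incubation at 37 °C; signal: epi absorbance; measure: percent inhibition; benchmarks: high control without enzyme, low control DMSO plus TDP2; repeats: singlicate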
# Apaf1 inhib – blocks human Apaf-1 apoptosome activity; O14727; reconstituted apoptosome caspase-3 activity, DEVD-Rh110 fluorescence; inhibition, % at 20 µM; actives 0.71% (n = 330,000); AID 489030; active = inhibition of at least 40% at 20 µM;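 note: plate controls were DMSO wells for no effect and DEVD-CHO caspase inhibitor wells for full effect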
# Target sequence (O14727 whole entry, looked up): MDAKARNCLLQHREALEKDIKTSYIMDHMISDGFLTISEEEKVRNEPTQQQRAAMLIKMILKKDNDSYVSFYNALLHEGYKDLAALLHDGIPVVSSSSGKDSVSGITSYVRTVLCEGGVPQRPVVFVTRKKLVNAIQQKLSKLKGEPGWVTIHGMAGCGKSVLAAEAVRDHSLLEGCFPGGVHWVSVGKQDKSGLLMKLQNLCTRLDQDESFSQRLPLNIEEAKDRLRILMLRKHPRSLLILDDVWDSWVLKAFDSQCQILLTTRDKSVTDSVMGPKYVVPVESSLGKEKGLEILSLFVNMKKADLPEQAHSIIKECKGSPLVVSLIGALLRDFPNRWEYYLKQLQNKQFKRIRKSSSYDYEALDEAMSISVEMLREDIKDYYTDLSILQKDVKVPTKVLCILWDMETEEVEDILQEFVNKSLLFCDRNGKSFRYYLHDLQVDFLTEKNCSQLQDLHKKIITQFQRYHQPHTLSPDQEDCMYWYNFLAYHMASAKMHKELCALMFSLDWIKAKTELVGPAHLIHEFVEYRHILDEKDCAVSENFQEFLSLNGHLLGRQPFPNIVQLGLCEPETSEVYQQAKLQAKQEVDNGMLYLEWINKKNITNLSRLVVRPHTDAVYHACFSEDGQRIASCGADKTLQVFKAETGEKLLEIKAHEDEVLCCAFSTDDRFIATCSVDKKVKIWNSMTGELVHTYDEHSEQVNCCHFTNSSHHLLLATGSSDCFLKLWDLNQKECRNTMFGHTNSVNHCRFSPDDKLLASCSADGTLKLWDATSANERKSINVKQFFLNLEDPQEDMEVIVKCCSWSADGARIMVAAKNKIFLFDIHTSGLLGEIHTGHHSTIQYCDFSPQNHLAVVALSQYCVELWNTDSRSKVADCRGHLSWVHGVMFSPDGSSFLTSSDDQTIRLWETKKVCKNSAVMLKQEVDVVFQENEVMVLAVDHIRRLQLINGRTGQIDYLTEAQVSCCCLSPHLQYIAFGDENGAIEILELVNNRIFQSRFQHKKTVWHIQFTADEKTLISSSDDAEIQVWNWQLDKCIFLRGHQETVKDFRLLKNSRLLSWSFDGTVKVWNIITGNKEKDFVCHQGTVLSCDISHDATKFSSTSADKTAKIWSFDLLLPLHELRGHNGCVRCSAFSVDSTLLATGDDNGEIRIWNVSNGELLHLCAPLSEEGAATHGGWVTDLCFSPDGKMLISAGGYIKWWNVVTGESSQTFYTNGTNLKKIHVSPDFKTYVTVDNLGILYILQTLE
#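 Material: reconstituted apoptosome with Apaf-1, cytochrome c, caspase-9, procaspase-3, dATP / Buffer or medium: pH 7.5 Hepes buffer with CHAPS, BSA, DTT / Also added: cytochrome c with DEVD-Rh110 / Schedule: compound with Apaf-1, dATP, procaspase-3 30 min, then 50 min reaction, room temperature / Technique: rhodamine 110 fluorescence at Ex 480/Em 540 nm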
# PAFAH1B3 inh – PAFAH1B3 (human) inhibition | inhibition, % at 3.39 µM | Q15102 | recombinant PAFAH1B3, FP-rhodamine probe, fluorescence polarization | actives 0.28% (n = 340,000) | AID 492972;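 active = inhibition above the screen-wide average of all tested compounds plus 3 SD, cut at about 25% in these data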;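 note: 0% = enzyme with DMSO only and 100% = wells lacking PAFAH1B3 protein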
# PAFAH2 FP inh – PAFAH2 (human) inhibition. Q99487. recombinant PAFAH2, FP-rhodamine activity probe, fluorescence polarization. inhibition, % at 3.39 µM. actives 0.99% (n = 340,000). AID 492956;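 active = inhibition above the mean over all tested compounds plus 3 SD, cut at about 30% in these data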;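 note: inhibitors block probe labeling of enzyme so polarization drops; 0% = enzyme with DMSO and 100% = wells lacking PAFAH2 protein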
# The depositor's hits bear a star; · = not tested or not shown; ! = not active in a repeat.
SMILES,PAFAH1B2 FP inh,TDP2 inh,Apaf1 inhib,PAFAH1B3 inh,PAFAH2 FP inh
CSc1ccc2c(c1)N(CCC1CCCCN1C)c1ccccc1S2 (stereo not drawn),0.0,-6.4,54.7*,0.2,-9.1
CN(Cc1cn(Cc2ccccc2)nn1)S(=O)(=O)c1ccc(F)cc1Br,·,-2.3,·,·,·
CCC(=O)NC(c1cccs1)c1ccc2cccnc2c1O (stereo not drawn),8.9,-7.6,-7.3,6.8,6.2
COc1ccc2c(c1)CN1C(=O)N(Cc3ccc(F)cc3)S(=O)(=O)CC21 (stereo not drawn),·,5.2,·,·,·
NC(=O)C1CCN(c2nc(-c3ccc4c(c3)OCCCO4)cs2)CC1,·,-7.0,·,·,·
CC(C)(C)C1CCC2(CC1)C(C#N)=C(SCC(=O)Nc1ccccc1)NC(=O)C2C#N (stereo not drawn),57.5*,-3.5,15.8,8.1,5.0
c1ccc(CC(Nc2cccnc2)c2ccccc2)cc1 (stereo not drawn),·,-5.9,·,·,·
O=C(O)c1cccc(S(=O)(=O)N(Cc2ccccc2)c2ccccc2)c1,25.6*,6.8,0.2,3.0,7.2
Cc1ccc(S(=O)(=O)c2c(N)n(-c3ccccc3)c3nc4ccccc4nc23)cc1,-3.3,-9.9,13.5,-1.8,-7.0
Cc1ccc(SCc2cc(-c3ccc(Cl)cc3)no2)cc1,12.7,-1.3,78.3*,-2.9,-2.7
COc1ccc(-c2nnc(-c3ccccc3)o2)cc1OC,6.1,-2.6,-9.3,8.4,9.8
Cc1ccccc1NC(=O)O[C@H]1CC[C@@]23CCCN2C(=O)CCC[C@H]3[C@H]1C,·,2.4,·,·,·
O=C(Nc1ccccn1)C1(c2ccccc2)CCCC1,25.7*,7.7,-10.1,1.8,-4.2
S=C(Nc1cccc(Cl)c1)Nc1cccc2cnccc12,3.4,·,·,7.9,-6.5
COc1cccc2c1C(=O)c1c(O)c3c(c(O)c1C2=O)CC(O)(C(=O)CO)CC3OC1CC(N(C)C)C(O)C(C)O1 (stereo not drawn),61.0*,-0.1,·,46.8*,60.5*
CCC(=O)NC1=C(NC(C)c2ccccc2)C(=O)c2ccccc2C1=O (stereo not drawn),2.7,11.2,4.5,-1.4,-5.4
O=[N+]([O-])c1cccc(N/N=C/c2cc([N+](=O)[O-])ccc2O)c1,-0.6,-0.4,14.2,8.5,39.5*
C[C@H](NC(=O)OCc1ccccc1)C(=O)N[C@@H](Cc1c[nH]c2ccccc12)C(=O)O,25.5*,5.0,-10.3,-0.1,2.3
O=C1c2cc(Br)ccc2N(Cc2ccc(Br)cc2)S(=O)(=O)C1c1cc(Cl)c(Cl)cc1[N+](=O)[O-] (stereo not drawn),44.2*,·,23.4,19.9,53.8*
C=CCOC(=O)c1cn(CC)c2nc(C)ccc2c1=O,2.7,9.1,-5.0,6.2,-5.8
COc1cc(C2Nc3cccc4cccc(c34)N2)ccc1O,24.7*,15.4,29.9,37.4*,-28.7
CC(COc1ccccc1)CN1CCC(C(O)(c2ccccc2)c2ccccc2)CC1 (stereo not drawn),·,-4.5,·,·,·
COc1ccc(N(C)C(=O)c2cc3c(s2)-c2ccccc2S(=O)(=O)C3)cc1,2.9,3.4,-8.7,-1.6,-5.7
Cc1nonc1C(=O)N/N=C/c1ccc(O)c(O)c1,2.4,-4.3,-5.4,6.8,1.2
COc1cc(/C=C2\SC(=O)N(c3ccc(Cl)cc3)C2=O)cc([N+](=O)[O-])c1O,7.9,10.3,·,11.5,18.8
SMILES,PAFAH1B2 FP inh,TDP2 inh,Apaf1 inhib,PAFAH1B3 inh,PAFAH2 FP inh
O=C(Cc1c[nH]c2ccccc12)Nc1ccc(Nc2cccnc2)c(-c2cc(F)cc(F)c2)c1,·,-0.5,·,·,·
O=C(O)c1cccc(-n2cccc2/C=C2/NC(=O)N(c3ccc(Cl)cc3)C2=O)c1,27.9*,-1.8,·,35.7*,72.0*
O=C(CSc1ncc(-c2ccc(F)cc2)n1Cc1ccco1)Nc1nccs1,1.6,-2.6,35.0,0.8,-15.2
O=C(CCc1ccccc1)c1c(O)cc(O)cc1O,42.3*,-0.5,1.6,1.5,4.4
CCN(Cc1ccccc1)C(=O)c1cccc(S(=O)(=O)N2CCN(c3ccccc3)CC2)c1,13.9,1.4,24.2,7.4,3.1
CC1(C)Cc2c(C#N)c(N)n(-c3ccccc3)c(=S)c2CO1,·,7.5,-1.0,·,·
Clc1ccccc1N1CCN(C2=Nc3ccccc3Sc3ccccc32)CC1,·,-1.4,·,·,·
O=c1c(O)c(-c2cc(O)c(O)c(O)c2)oc2cc(O)cc(O)c12,32.4*,-6.2,-8.7,40.9*,8.6
O/N=C/c1ccc2ccccc2c1,50.2*,3.3,-4.1,5.2,-0.7
COc1ccc2nc(-c3ccco3)c(-c3ccco3)nc2c1,26.3*,15.4,38.6,32.7*,56.4*
CCCn1cc(C(=O)Nc2ccc(Oc3cccnc3)cc2)c2ccccc21,·,3.1,·,·,·
Cc1ccc(Oc2nnc(-c3ccc(C)cc3)c3ccccc23)cc1,-1.0,5.2,7.7,-6.4,9.5
Cc1nn(C)c(Oc2ccccc2)c1CCNS(=O)(=O)c1ccc(Cl)cc1,24.8*,-1.2,20.4,2.6,20.8
NC(=O)c1c(NC(=O)c2cccc(N3C(=O)CCC3=O)c2)sc2c1CCCCC2,6.5,3.0,-2.8,-1.6,-0.9
O=C(CSc1nnc(COc2ccc(Cl)cc2)o1)NC1CC2CCC1C2 (stereo not drawn),24.2*,-2.3,11.1,4.8,2.5
CC(C1CC2CCC1C2)n1c(-c2ccco2)n[nH]c1=S (stereo not drawn),27.0*,-5.0,12.2,4.0,9.5
CCCc1c(O)nc(SC2CC(=O)N(c3ccc(C)c(Cl)c3)C2=O)[nH]c1=O (stereo not drawn),·,8.2,4.4,·,·
N#Cc1c(-c2ccccc2)nc(SCc2ccc(Cl)cc2)[nH]c1=O,35.0*,16.3,10.6,-0.6,-10.1
O=C(O)c1ccccc1NC(c1ccccc1)c1ccc(Cl)cc1 (stereo not drawn),41.2*,6.6,18.7,12.2,2.7
COc1ccc(C(=O)CSc2nnc(-c3cccnc3)n2-c2ccc(C)cc2)cc1,·,-4.3,·,·,·
CN(CC(=O)Nc1ccc(F)cc1)C(=O)c1cc(-c2cccs2)nn1-c1ccccc1,4.5,-9.5,15.4,0.2,5.9
C[C@H](CO)N1C[C@H](C)[C@@H](CN(C)C(=O)Nc2ccc(C(F)(F)F)cc2)Oc2c(NC(=O)Nc3ccccc3)cccc2C1=O,57.1*,2.9,20.6,-8.6,-8.8
CC1Cc2ccccc2N1S(=O)(=O)c1cccc(C(=O)OCC(=O)NC2CCS(=O)(=O)C2)c1 (stereo not drawn),26.5*,1.5,7.3,-3.7,17.1
C[C@@H]1C[C@H](O)CCCCCC(=O)Cc2cc(O)cc(O)c2C(=O)O1,·,-3.7,·,·,·
Cc1ccc(N2C(=O)CC(Sc3nc4ccccc4o3)C2=O)cc1Cl (stereo not drawn),30.0*,-4.2,9.2,2.5,-3.4

# Assay outcomes deposited in PubChem BioAssay by several laboratories.
